# Reference: ChEMBL document CHEMBL4689842, “EUbOPEN Chemogenomics Library wave 1” (2021)
# Where “and” joins values, the source holds several entries; their conditions need not be identical. Identical values can stand only once.
# System: HEK-293T
# Assay: Multiplex assay against HEK293T;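 as to Population Tubulin-Different-Phenotype (%): share of the cells with healthy nuclei that show this phenotype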
# Assay type: toxicity, cell-based
# Conditions: human
# Procedure, shortened: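 Live cells carried four stains from seeding: Hoechst33342, BioTracker Green Microtubule Cytoskeleton Dye, MitoTracker Red and Annexin V Alexa Fluor 680. They were imaged on a CQ1 microscope at 37°C and 5% CO2 after compound addition. Using CellPathfinder machine-learning gating, cells were split into Hoechst high-intensity objects or normal cells, normal cells into healthy, pyknosed or fragmented nuclei, and pyknosed cells into mitotic or apoptotic; tubulin, mitochondrial-mass and membrane-permeability phenotypes are per cents of healthy-nucleus cells.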
# [1] = 12 h, 1 µM, compound concentration 1 uM, replicate 1
# [2] = 12 h, 1 µM, compound concentration 1 uM, replicate 2
# [3] = 12 h, 10 µM, compound concentration 10 uM, replicate 1
# [4] = 12 h, 10 µM, compound concentration 10 uM, replicate 2
# [5] = 24 h, 1 µM, compound concentration 1 uM, replicate 1
# [6] = 24 h, 1 µM, compound concentration 1 uM, replicate 2
# [7] = 24 h, 10 µM, compound concentration 10 uM, replicate 1
# [8] = 24 h, 10 µM, compound concentration 10 uM, replicate 2
# [9] = 48 h, 1 µM, compound concentration 1 uM, replicate 1
# [10] = 48 h, 1 µM, compound concentration 1 uM, replicate 2
# [11] = 48 h, 10 µM, compound concentration 10 uM, replicate 1
# [12] = 48 h, 10 µM, compound concentration 10 uM, replicate 2
smiles,measurement,setting,value
CC(C)N1CCC(C)(C)c2cc(C#Cc3ccc(C(=O)O)cc3)ccc21,Population Apoptotic (%),[1],60%
same,Population Fragmented Nuclei (%),[1],13%
same,Population Healthy Nuclei (%),[1],45%
same,Population Hoechst High Intensity Objects (%),[1],17%
same,Population Membrane Permeable-Phenotype (%),[1],2%
same,Population Mitochondria Different-Phenotype (%),[1],74%
same,Population Mitotic Cells (%),[1],40%
same,Population Normal (%),[1],82%
same,Population Pyknosed Nuclei (%),[1],41%
same,Population Tubulin-Different-Phenotype (%),[1],43%
same,Total Cell Count,[1],278
same,Population Apoptotic (%),[2],18%
same,Population Fragmented Nuclei (%),[2],4%
same,Population Healthy Nuclei (%),[2],54%
same,Population Hoechst High Intensity Objects (%),[2],8%
same,Population Membrane Permeable-Phenotype (%),[2],8%
same,Population Mitochondria Different-Phenotype (%),[2],12%
same,Population Mitotic Cells (%),[2],81%
same,Population Normal (%),[2],91%
same,Population Tubulin-Different-Phenotype (%),[2],6%
same,Total Cell Count,[2],156
same,Population Apoptotic (%),[3],52%
same,Population Fragmented Nuclei (%),[3],51%
same,Population Healthy Nuclei (%),[3],40%
same,Population Hoechst High Intensity Objects (%),[3],64%
same,Population Membrane Permeable-Phenotype (%),[3],5%
same,Population Mitochondria Different-Phenotype (%),[3],66%
same,Population Mitotic Cells (%),[3],47%
same,Population Normal (%),[3],35%
same,Population Pyknosed Nuclei (%),[3],8%
same,Population Tubulin-Different-Phenotype (%),[3],23%
same,Total Cell Count,[3],563
same,Population Apoptotic (%),[4],16%
same,Population Fragmented Nuclei (%),[4],32%
same,Population Healthy Nuclei (%),[4],61%
same,Population Hoechst High Intensity Objects (%),[4],44%
same,Population Membrane Permeable-Phenotype (%),[4],4%
same,Population Mitochondria Different-Phenotype (%),[4],12%
same,Population Mitotic Cells (%),[4],83%
same,Population Normal (%),[4],55%
same,Population Pyknosed Nuclei (%),[4],5%
same,Population Tubulin-Different-Phenotype (%),[4],5%
same,Total Cell Count,[4],405
same,Population Apoptotic (%),[5],58%
same,Population Fragmented Nuclei (%),[5],13%
same,Population Healthy Nuclei (%),[5],45%
same,Population Hoechst High Intensity Objects (%),[5],19%
same,Population Membrane Permeable-Phenotype (%),[5],6%
same,Population Mitochondria Different-Phenotype (%),[5],52%
same,Population Mitotic Cells (%),[5],41%
same,Population Normal (%),[5],80%
same,Population Pyknosed Nuclei (%),[5],41%
same,Population Tubulin-Different-Phenotype (%),[5],49%
same,Total Cell Count,[5],315
same,Population Apoptotic (%),[6],14%
same,Population Fragmented Nuclei (%),[6],4%
same,Population Healthy Nuclei (%),[6],59%
same,Population Hoechst High Intensity Objects (%),[6],4%
same,Population Membrane Permeable-Phenotype (%),[6],7%
same,Population Mitochondria Different-Phenotype (%),[6],4%
same,Population Mitotic Cells (%),[6],85%
same,Population Normal (%),[6],95%
same,Population Pyknosed Nuclei (%),[6],35%
same,Population Tubulin-Different-Phenotype (%),[6],10%
same,Total Cell Count,[6],168
same,Population Apoptotic (%),[7],37%
same,Population Fragmented Nuclei (%),[7],56%
same,Population Healthy Nuclei (%),[7],40%
same,Population Hoechst High Intensity Objects (%),[7],62%
same,Population Membrane Permeable-Phenotype (%),[7],6%
same,Population Mitochondria Different-Phenotype (%),[7],37%
same,Population Mitotic Cells (%),[7],62%
same,Population Normal (%),[7],37%
same,Population Pyknosed Nuclei (%),[7],4%
same,Population Tubulin-Different-Phenotype (%),[7],21%
same,Total Cell Count,[7],530
same,Population Apoptotic (%),[8],0%
same,Population Fragmented Nuclei (%),[8],29%
same,Population Healthy Nuclei (%),[8],67%
same,Population Hoechst High Intensity Objects (%),[8],46%
same,Population Membrane Permeable-Phenotype (%),[8],3%
same,Population Mitochondria Different-Phenotype (%),[8],6%
same,Population Mitotic Cells (%),[8],100%
same,Population Normal (%),[8],53%
same,Population Pyknosed Nuclei (%),[8],3%
same,Population Tubulin-Different-Phenotype (%),[8],9%
same,Total Cell Count,[8],448
same,Population Apoptotic (%),[9],43%
same,Population Fragmented Nuclei (%),[9],15%
same,Population Healthy Nuclei (%),[9],56%
same,Population Hoechst High Intensity Objects (%),[9],17%
same,Population Membrane Permeable-Phenotype (%),[9],6%
same,Population Mitochondria Different-Phenotype (%),[9],29%
same,Population Mitotic Cells (%),[9],56%
same,Population Normal (%),[9],82%
same,Population Pyknosed Nuclei (%),[9],28%
same,Population Tubulin-Different-Phenotype (%),[9],27%
same,Total Cell Count,[9],389
same,Population Apoptotic (%),[10],11%
same,Population Fragmented Nuclei (%),[10],9%
same,Population Healthy Nuclei (%),[10],80%
same,Population Hoechst High Intensity Objects (%),[10],2%
same,Population Membrane Permeable-Phenotype (%),[10],5%
same,Population Mitochondria Different-Phenotype (%),[10],2%
same,Population Mitotic Cells (%),[10],88%
same,Population Normal (%),[10],97%
same,Population Pyknosed Nuclei (%),[10],10%
same,Population Tubulin-Different-Phenotype (%),[10],9%
same,Total Cell Count,[10],358
same,Population Apoptotic (%),[11],37%
same,Population Fragmented Nuclei (%),[11],57%
same,Population Healthy Nuclei (%),[11],38%
same,Population Hoechst High Intensity Objects (%),[11],66%
same,Population Membrane Permeable-Phenotype (%),[11],7%
same,Population Mitochondria Different-Phenotype (%),[11],12%
same,Population Mitotic Cells (%),[11],62%
same,Population Normal (%),[11],33%
same,Population Pyknosed Nuclei (%),[11],3%
same,Population Tubulin-Different-Phenotype (%),[11],3%
same,Total Cell Count,[11],624
same,Population Apoptotic (%),[12],0%
same,Population Fragmented Nuclei (%),[12],23%
same,Population Healthy Nuclei (%),[12],73%
same,Population Hoechst High Intensity Objects (%),[12],52%
same,Population Membrane Permeable-Phenotype (%),[12],4%
same,Population Mitochondria Different-Phenotype (%),[12],1%
same,Population Mitotic Cells (%),[12],100%
same,Population Normal (%),[12],47%
same,Population Pyknosed Nuclei (%),[12],2%
same,Population Tubulin-Different-Phenotype (%),[12],5%
same,Total Cell Count,[12],571
CC(C)Oc1ccc(C(=O)N[C@H](CNC(=O)CN(C)C)Cc2ccc(-c3cn4cccc([C@H](C)O)c4n3)cc2)cc1Cl [GSK-923295A],Population Apoptotic (%),[1],15%
same,Population Fragmented Nuclei (%),[1],9%
same,Population Healthy Nuclei (%),[1],61%
same,Population Hoechst High Intensity Objects (%),[1],8%
same,Population Membrane Permeable-Phenotype (%),[1],6%
same,Population Mitochondria Different-Phenotype (%),[1],10%
same,Population Mitotic Cells (%),[1],84%
same,Population Normal (%),[1],91%
same,Population Pyknosed Nuclei (%),[1],28%
same,Population Tubulin-Different-Phenotype (%),[1],15%
same,Total Cell Count,[1],623
same,Population Apoptotic (%),[2],7%
same,Population Fragmented Nuclei (%),[2],6%
same,Population Healthy Nuclei (%),[2],69%
same,Population Hoechst High Intensity Objects (%),[2],2%
same,Population Membrane Permeable-Phenotype (%),[2],3%
same,Population Mitochondria Different-Phenotype (%),[2],12%
same,Population Mitotic Cells (%),[2],92%
same,Population Normal (%),[2],97%
same,Population Pyknosed Nuclei (%),[2],24%
same,Population Tubulin-Different-Phenotype (%),[2],25%
same,Total Cell Count,[2],1239
same,Population Apoptotic (%),[3],33% and 93%
same,Population Fragmented Nuclei (%),[3],22% and 19%
same,Population Healthy Nuclei (%),[3],37% and 22%
same,Population Hoechst High Intensity Objects (%),[3],20% and 23%
same,Population Normal (%),[3],79% and 76%
same,Population Pyknosed Nuclei (%),[3],39% and 58%
same,Population Tubulin-Different-Phenotype (%),[3],82% and 100%
same,Population Healthy Nuclei (%),[4],28% and 73%
same,Population Hoechst High Intensity Objects (%),[4],4%
same,Population Membrane Permeable-Phenotype (%),[4],13% and 21%
same,Population Mitochondria Different-Phenotype (%),[4],86% and 42%
same,Population Mitotic Cells (%),[4],32% and 82%
same,Population Normal (%),[4],95%
same,Population Pyknosed Nuclei (%),[4],62% and 24%
same,Population Tubulin-Different-Phenotype (%),[4],94% and 98%
same,Population Apoptotic (%),[5],10%
same,Population Fragmented Nuclei (%),[5],10%
same,Population Healthy Nuclei (%),[5],65%
same,Population Hoechst High Intensity Objects (%),[5],7%
same,Population Membrane Permeable-Phenotype (%),[5],6%
same,Population Mitochondria Different-Phenotype (%),[5],11%
same,Population Mitotic Cells (%),[5],90%
same,Population Normal (%),[5],92%
same,Population Pyknosed Nuclei (%),[5],24%
same,Population Tubulin-Different-Phenotype (%),[5],23%
same,Total Cell Count,[5],668
same,Population Apoptotic (%),[6],12%
same,Population Fragmented Nuclei (%),[6],13%
same,Population Healthy Nuclei (%),[6],77%
same,Population Hoechst High Intensity Objects (%),[6],4%
same,Population Membrane Permeable-Phenotype (%),[6],4%
same,Population Mitochondria Different-Phenotype (%),[6],8%
same,Population Mitotic Cells (%),[6],87%
same,Population Normal (%),[6],95%
same,Population Pyknosed Nuclei (%),[6],8%
same,Population Tubulin-Different-Phenotype (%),[6],28%
same,Total Cell Count,[6],1632
same,Population Apoptotic (%),[7],92% and 41%
same,Population Fragmented Nuclei (%),[7],19%
same,Population Healthy Nuclei (%),[7],33% and 54%
same,Population Hoechst High Intensity Objects (%),[7],22% and 18%
same,Population Membrane Permeable-Phenotype (%),[7],0% and 19%
same,Population Mitochondria Different-Phenotype (%),[7],100% and 41%
same,Population Normal (%),[7],77% and 81%
same,Population Pyknosed Nuclei (%),[7],47% and 26%
same,Population Tubulin-Different-Phenotype (%),[7],91%
same,Population Fragmented Nuclei (%),[8],8% and 4%
same,Population Healthy Nuclei (%),[8],39% and 72%
same,Population Hoechst High Intensity Objects (%),[8],4% and 7%
same,Population Mitochondria Different-Phenotype (%),[8],94% and 40%
same,Population Normal (%),[8],95% and 92%
same,Population Pyknosed Nuclei (%),[8],51% and 22%
same,Population Tubulin-Different-Phenotype (%),[8],96% and 98%
same,Population Apoptotic (%),[11],87%
same,Population Fragmented Nuclei (%),[11],23%
same,Population Healthy Nuclei (%),[11],46%
same,Population Hoechst High Intensity Objects (%),[11],30%
same,Population Membrane Permeable-Phenotype (%),[11],3%
same,Population Mitochondria Different-Phenotype (%),[11],100%
same,Population Mitotic Cells (%),[11],12%
same,Population Normal (%),[11],69%
same,Population Pyknosed Nuclei (%),[11],29%
same,Population Tubulin-Different-Phenotype (%),[11],88%
same,Total Cell Count,[11],156
same,Population Apoptotic (%),[12],75%
same,Population Fragmented Nuclei (%),[12],10%
same,Population Healthy Nuclei (%),[12],53%
same,Population Hoechst High Intensity Objects (%),[12],15%
same,Population Membrane Permeable-Phenotype (%),[12],9%
same,Population Mitochondria Different-Phenotype (%),[12],86%
same,Population Mitotic Cells (%),[12],24%
same,Population Normal (%),[12],84%
same,Population Pyknosed Nuclei (%),[12],35%
same,Population Tubulin-Different-Phenotype (%),[12],97%
same,Total Cell Count,[12],164
